Experiments:
Assay type in all cases: functional
[1] = test system: Rattus norvegicus; assay: Percentage reduction of thrombus formation by weight in rat (intraperitoneal administration); parameters: concentration or dose not given beside the values
Procedure, shortened: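 Rat venous stasis thrombosis model using a factor Xa thrombogenic challenge 4 h after intraperitoneal dosing in carboxymethylcellulose at 5 mL/kg. Dose was 100 mg/kg when the mouse lethal dose exceeded 800 mg/kg, otherwise 1/10 of LD50. Body temperature was kept near 37 °C. Thrombus was excised from the split vein, dried 24 h at 55 °C and weighed. Read-out is % reduction in thrombus weight, with 5–10 rats per lot.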

[2] = test system: Rattus norvegicus; assay: Antithrombotic activity was determined at 100 mg/kg for nonlethal dose in rat
Procedure, shortened: (§1)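 Rats received 100 mg/kg intraperitoneally in (carboxymethyl)cellulose (5 mL/kg), for substances with a mouse lethal dose above 800 mg/kg. Factor Xa was injected 4 h later to induce venous thrombosis, with body temperature near 37 °C. Clamps were placed 15 min after partial flow was restored. The thrombus was excised, dried 24 h at 55 °C and weighed. The result is % reduction of thrombus weight, with 5–10 rats per lot.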

[3] = test system: Rattus norvegicus; assay: Effective dose administered by intravenous route before injection of thrombogenic agent in rat model
Procedure, shortened: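 Intravenous dosing in rats at various times before the factor Xa thrombogenic challenge. Thrombus was isolated from the vein segment, dried 24 h at 55 °C and weighed. ED50 was calculated by linear regression with 95% confidence limits.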

[4] = test system: Rattus norvegicus; assay: Effective dose administered orally (4h before injection of the thrombotic stimulus) with reduced thrombus weight in dose-related manner; details: po
[5] = test system: Rattus norvegicus; assay: Antithrombotic activity at 100 mg/kg in rat; procedure, shortened: as §1
[6] = test system: Rattus norvegicus; assay: Antithrombotic activity at 1/10 mg/kg in rat
Procedure, shortened: (§2)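 Rat venous thrombosis model with factor Xa as the thrombogenic stimulus, injected 4 h after intraperitoneal dosing in (carboxymethyl)cellulose vehicle (5 mL/kg). Dose was 1/10 of the mouse LD50. Body temperature was kept near 37 °C. The vein was clamped 15 min after partial flow was restored. The thrombus was dried 24 h at 55 °C and weighed. The result is % reduction of thrombus weight, with 5–10 rats per lot.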

[7] = test system: Rattus norvegicus; assay: Antithrombotic activity at 100 mg/kg for nonlethal dose in rat; procedure, shortened: as §1
[8] = test system: Rattus norvegicus; assay: Antithrombotic activity at 1/10 mg/kg for lethal dose in rat; procedure, shortened: as §2

| Structure (SMILES) | Activity [1] | LD0 [2] | other results |
| --- | --- | --- | --- |
| O=C(c1ccc(O[C@H]2O[C@H](CO)[C@@H](O)[C@H](O)[C@@H]2O)cc1)c1ccc([N+](=O)[O-])cc1 | 0% | >800 mg | – |
| O=C(O)C1OC(OC2C(COS(=O)(=O)O)OC(CO)C(NS(=O)(=O)O)C2O)C(OS(=O)(=O)O)C(O)C1CO (centres undefined) | – | – | ED50 [3]: 0.15 mg/kg |
| OC(c1ccc(Cl)cc1)c1ccc(O[C@@H]2OC[C@@H](O)[C@H](O)[C@H]2O)cc1 (some centres undefined) | 39% | >800 mg | – |
| Cc1cc(C(=O)c2ccccc2C)ccc1O[C@@H]1OC[C@@H](O)[C@H](O)[C@H]1O | 62% | – | – |
| O=C(c1ccc(O[C@@H]2O[C@H](CO)[C@@H](O)[C@H](O)[C@@H]2O)cc1)c1ccc([N+](=O)[O-])cc1 | 0% | >800 mg | – |
| Cc1ccc(C(=O)c2cccc(O[C@@H]3OC[C@@H](O)[C@H](O)[C@H]3O)c2)cc1 | 0% | >800 mg | – |
| O[C@@H]1[C@@H](O)[C@H](Oc2ccc(Cc3ccccc3Cl)cc2)OC[C@H]1O | 0% | >800 mg | – |
| O=C(c1ccc(O[C@@H]2OC[C@@H](O)[C@H](O)[C@H]2O)cc1)c1ccc(Cl)cc1Cl | 18% | >800 mg | – |
| O=C(c1ccc(O[C@@H]2O[C@H](CO)[C@H](O)[C@H](O)[C@H]2O)cc1)c1ccc([N+](=O)[O-])cc1 | 0% | >800 mg | – |
| Cc1ccc(C(=O)c2ccc(O[C@@H]3OC[C@@H](O)[C@H](O)[C@H]3O)cc2)cc1 | 0% | >800 mg | – |
| O=C(c1ccc(O[C@@H]2OC[C@@H](O)[C@H](O)[C@H]2O)cc1)c1ccccc1Cl | 76% | >800 mg | – |
| O=[N+]([O-])c1ccc(Cc2ccc(O[C@@H]3OC[C@@H](O)[C@H](O)[C@H]3O)cc2)cc1 | 80% | – | ED50 [4]: 24 mg/kg; LD50 [5]: 650 mg |
| O=[N+]([O-])c1cccc(C(O)c2ccc(O[C@@H]3OC[C@@H](O)[C@H](O)[C@H]3O)cc2)c1 (some centres undefined) | 63% | – | LD50 [5]: 600 mg |
| OC(c1ccc(O[C@@H]2OC[C@@H](O)[C@H](O)[C@H]2O)cc1)c1ccc(Cl)cc1Cl (some centres undefined) | 37% | – | LD50 [5]: 350 mg |
| OC(c1ccccc1)c1ccc(O[C@@H]2OC[C@@H](O)[C@H](O)[C@H]2O)cc1 (some centres undefined) | 37% | >800 mg | – |
| O=[N+]([O-])c1cccc(Cc2ccc(O[C@@H]3OC[C@@H](O)[C@H](O)[C@H]3O)cc2)c1 | 32% | >800 mg | – |
| O=C(c1ccc(O[C@@H]2OC[C@@H](O)[C@H](O)[C@H]2O)cc1)c1ccc([N+](=O)[O-])cc1 | 0% | >800 mg | – |
| O[C@@H]1[C@@H](O)[C@H](Oc2cccc(Cc3ccc(Cl)cc3)c2)OC[C@H]1O | 46% | – | LD50 [5]: 500 mg |
| O[C@@H]1[C@@H](O)[C@H](Oc2ccc(Cc3ccccc3)cc2)OC[C@H]1O | 12% | >800 mg | – |
| O=C(c1ccc([N+](=O)[O-])cc1)c1cccc(O[C@@H]2OC[C@@H](O)[C@H](O)[C@H]2O)c1 | 61% | >800 mg | – |
| O=C(c1ccc(O[C@@H]2O[C@H](CO)[C@@H](O)[C@H](O)[C@H]2O)cc1)c1ccc([N+](=O)[O-])cc1 | 0% | >800 mg | – |
| O=C(c1ccc(Cl)cc1)c1ccc(O[C@@H]2O[C@H](CO)[C@H](O)[C@H](O)[C@H]2O)cc1 | 0% | >800 mg | – |
| O=C(c1ccc(O[C@@H]2O[C@H](CO)[C@H](O[C@@H]3O[C@H](CO)[C@@H](O)[C@H](O)[C@H]3O)[C@H](O)[C@H]2O)cc1)c1ccc([N+](=O)[O-])cc1 | 17% | >800 mg | – |
| O=C(c1ccc(Cl)cc1)c1ccc(O[C@@H]2O[C@H](CO)[C@@H](O)[C@H](O)[C@H]2O)cc1 | 0% | >800 mg | – |

| Structure (SMILES) | Activity [1] | LD0 [2] | other results |
| --- | --- | --- | --- |
| Cc1ccc(O[C@@H]2OC[C@@H](O)[C@H](O)[C@H]2O)c(C(=O)c2ccccc2C)c1 | 0% | >800 mg | – |
| O=C(c1ccccc1)c1ccc(O[C@@H]2OC[C@@H](O)[C@H](O)[C@H]2O)cc1 | 77% | – | LD50 [6]: 750 mg |
| O=C(c1ccc(O[C@@H]2OC[C@@H](O)[C@H](O)[C@H]2O)cc1)c1cccc([N+](=O)[O-])c1 | 39% | >800 mg | – |
| O=C(c1ccccc1)c1ccc(O[C@@H]2O[C@H](CO)[C@@H](O)[C@H](O)[C@H]2O)cc1 | 25% | >800 mg | – |
| COc1ccc(C(=O)c2ccc(O[C@@H]3OC[C@@H](O)[C@H](O)[C@H]3O)cc2)cc1 | 44% | >800 mg | – |
| Cc1ccccc1C(=O)c1cccc(O[C@@H]2OC[C@@H](O)[C@H](O)[C@H]2O)c1 | 0% | >800 mg | – |
| O=C(c1ccc(O[C@@H]2OC[C@@H](O)[C@H](O)[C@H]2O)cc1)c1ccc(C(F)(F)F)cc1 | 0% | >800 mg | – |
| OC(c1ccc(O[C@@H]2OC[C@@H](O)[C@H](O)[C@H]2O)cc1)c1ccccc1Cl (some centres undefined) | 51% | >800 mg | – |
| O[C@@H]1[C@@H](O)[C@H](Oc2cccc(Cc3ccccc3)c2)OC[C@H]1O | 39% | – | LD50 [5]: 200 mg |
| O[C@@H]1[C@@H](O)[C@H](Oc2ccc(Cc3ccc(Cl)cc3Cl)cc2)OC[C@H]1O | 25% | – | LD50 [5]: 640 mg |
| Cc1cc(C(O)c2ccccc2C)ccc1O[C@@H]1OC[C@@H](O)[C@H](O)[C@H]1O (some centres undefined) | 14% | – | LD50 [5]: 450 mg |
| OC(c1ccc(Cl)cc1)c1cccc(O[C@@H]2OC[C@@H](O)[C@H](O)[C@H]2O)c1 (some centres undefined) | 0% | >800 mg | – |
| O=C(c1ccc(OC2O[C@H](CO)[C@@H](O[C@@H]3O[C@H](CO)[C@H](O)[C@H](O)[C@H]3O)[C@H](O)[C@H]2O)cc1)c1ccc([N+](=O)[O-])cc1 (some centres undefined) | 0% | >800 mg | – |
| O=C(c1ccc(Cl)cc1)c1cccc(O[C@@H]2OC[C@@H](O)[C@H](O)[C@H]2O)c1 | 0% | – | LD50 [7]: 220 mg |
| O=C(c1ccccc1)c1cccc(O[C@@H]2OC[C@@H](O)[C@H](O)[C@H]2O)c1 | 60% | >800 mg | – |
| C[C@@H]1O[C@H](Oc2ccc(C(=O)c3ccc([N+](=O)[O-])cc3)cc2)[C@H](O)[C@H](O)[C@H]1O | 0% | >800 mg | – |
| OC(c1ccccc1)c1cccc(O[C@@H]2OC[C@@H](O)[C@H](O)[C@H]2O)c1 (some centres undefined) | 19% | >800 | – |
| O=C(c1ccc(Cl)cc1)c1ccc(O[C@@H]2OC[C@@H](O)[C@H](O)[C@H]2O)cc1 | 37% | >800 mg | – |
| O[C@@H]1[C@@H](O)[C@H](Oc2ccc(Cc3ccc(Cl)cc3)cc2)OC[C@H]1O | 22% | >800 mg | – |
| O=C(c1ccc(O[C@H]2OC[C@@H](O)[C@H](O)[C@H]2O)cc1)c1ccc([N+](=O)[O-])cc1 | 38% | – | LD50 [8]: 600 mg |
| O=[N+]([O-])c1ccc(C(O)c2ccc(O[C@@H]3OC[C@@H](O)[C@H](O)[C@H]3O)cc2)cc1 (some centres undefined) | 80% | >800 mg | ED50 [3]: 17.8 mg/kg; ED50 [4]: 48 mg/kg |
| COc1ccc(Cc2ccc(O[C@@H]3OC[C@@H](O)[C@H](O)[C@H]3O)cc2)cc1 | 43% | >800 mg | – |
| N#Cc1ccc(C(=O)c2ccc(O[C@@H]3OC[C@@H](O)[C@H](O)[C@H]3O)cc2)cc1 | 0% | – | – |

Source: ChEMBL document CHEMBL1127013, “Glycosylated derivatives of benzophenone, benzhydrol, and benzhydril as potential venous antithrombotic agents” (1993)
